Active and inactive are the calls of the source. No cut-off for these calls is given here.
Assays:
[1] = target: T1, Polyunsaturated fatty acid lipoxygenase ALOX15 (Homo sapiens) (UniProt P16050); assay: Modulation of 15-LO-mediated 15-HEPE level in human M2 macrophages derived from IL4-polarized human monocyte derived macrophages at 3 uM preincubated for 15 mins followed by Escherichia coli (O6:K2:H1) challenge for 90 mins by LC-MS/MS analysis
T1 sequence (whole entry): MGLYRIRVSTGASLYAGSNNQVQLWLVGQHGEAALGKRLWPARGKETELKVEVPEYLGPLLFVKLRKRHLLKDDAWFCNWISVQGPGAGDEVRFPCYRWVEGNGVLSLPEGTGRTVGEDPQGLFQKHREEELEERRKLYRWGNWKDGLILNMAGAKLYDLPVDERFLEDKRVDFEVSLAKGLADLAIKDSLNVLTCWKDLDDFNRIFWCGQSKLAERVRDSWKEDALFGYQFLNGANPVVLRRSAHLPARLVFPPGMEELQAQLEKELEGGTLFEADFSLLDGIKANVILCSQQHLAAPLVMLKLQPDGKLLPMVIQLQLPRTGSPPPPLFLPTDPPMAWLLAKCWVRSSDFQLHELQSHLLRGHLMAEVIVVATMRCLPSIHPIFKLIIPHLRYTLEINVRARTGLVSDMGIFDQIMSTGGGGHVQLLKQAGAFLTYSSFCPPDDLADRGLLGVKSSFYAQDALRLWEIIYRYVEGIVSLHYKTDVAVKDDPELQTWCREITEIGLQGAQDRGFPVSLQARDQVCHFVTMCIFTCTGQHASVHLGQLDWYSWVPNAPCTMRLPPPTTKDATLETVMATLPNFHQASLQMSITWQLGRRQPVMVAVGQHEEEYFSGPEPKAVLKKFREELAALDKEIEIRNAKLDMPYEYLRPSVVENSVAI
Outline: (§1)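 Monocytes differentiated 6 days with M-CSF (20 ng/ml), then polarized 48 h with IL-4 20 ng/ml (M2). Cells (2 × 10^6) in PBS/1 mM CaCl2 pre-incubated 15 min at 37 °C with 3 µM compound or 0.1% DMSO, then challenged with E. coli O6:K2:H1 (1:50) for 90 min. Lipid mediators extracted by SPE with deuterated internal standards and quantified by UPLC-MS/MS as % of vehicle.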

[2] = system: Macrophage cell line; assay: Modulation of 4-HDHA level in human M2 macrophages derived from IL4-polarized human monocyte derived macrophages at 3 uM preincubated for 15 mins followed by Escherichia coli (O6:K2:H1) challenge for 90 mins by LC-MS/MS analysis; format: functional; outline: as §1
[3] = species: Homo sapiens; assay: Modulation of LO-mediated 5,15-DiHETE level in human M2 macrophages derived from IL4-polarized human monocyte derived macrophages at 3 uM preincubated for 15 mins followed by Escherichia coli (O6:K2:H1) challenge for 90 mins by LC-MS/MS analysis; outline: as §1
[4] = species: Homo sapiens; assay: Modulation of LO-mediated PDX level in human M2 macrophages derived from IL4-polarized human monocyte derived macrophages at 3 uM preincubated for 15 mins followed by Escherichia coli (O6:K2:H1) challenge for 90 mins by LC-MS/MS analysis; outline: as §1
[5] = species: Homo sapiens; assay: Modulation of LO-mediated AT-PD1 level in human M2 macrophages derived from IL4-polarized human monocyte derived macrophages at 3 uM preincubated for 15 mins followed by Escherichia coli (O6:K2:H1) challenge for 90 mins by LC-MS/MS analysis; outline: as §1
[6] = species: Homo sapiens; assay: Modulation of LO-mediated MaR1 level in human M2 macrophages derived from IL4-polarized human monocyte derived macrophages at 3 uM preincubated for 15 mins followed by Escherichia coli (O6:K2:H1) challenge for 90 mins by LC-MS/MS analysis; outline: as §1
[7] = system: Mus musculus; assay: Antiinflammatory activity in zymosan induced CD-1 mouse model of inflammation assessed as reduction in LTB4 levels in air pouch at 10 mg/kg, ip preincubated for 30 mins followed by zymosan challenge and measured after 4 hrs by ELISA; format: functional, organism-based
Outline: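 Air pouch formed by s.c. injection of 2.5 mL sterile air in CD-1 mice; on day 6, 10 mg/kg i.p. (2% DMSO/saline) given 30 min before 1 ml 1% w/v zymosan into the pouch. After 4 h, exudate collected with 1 ml saline and centrifuged; leukocytes counted in Burker chamber; LTB4 in supernatant by ELISA (ng/mL). n=6 mice per group.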

[8] = target: Cyclooxygenase (Homo sapiens, UniProt P35354+P23219); assay: Inhibition of COX1/2 (unknown origin) at 10 uM; format: protein assay
[9] = target: T2, Polyunsaturated fatty acid 5-lipoxygenase (Homo sapiens) (UniProt P09917); assay: Ratio of IC50 for recombinant human 5-LO to IC50 for 5-LO in human neutrophils
T2 sequence (whole entry): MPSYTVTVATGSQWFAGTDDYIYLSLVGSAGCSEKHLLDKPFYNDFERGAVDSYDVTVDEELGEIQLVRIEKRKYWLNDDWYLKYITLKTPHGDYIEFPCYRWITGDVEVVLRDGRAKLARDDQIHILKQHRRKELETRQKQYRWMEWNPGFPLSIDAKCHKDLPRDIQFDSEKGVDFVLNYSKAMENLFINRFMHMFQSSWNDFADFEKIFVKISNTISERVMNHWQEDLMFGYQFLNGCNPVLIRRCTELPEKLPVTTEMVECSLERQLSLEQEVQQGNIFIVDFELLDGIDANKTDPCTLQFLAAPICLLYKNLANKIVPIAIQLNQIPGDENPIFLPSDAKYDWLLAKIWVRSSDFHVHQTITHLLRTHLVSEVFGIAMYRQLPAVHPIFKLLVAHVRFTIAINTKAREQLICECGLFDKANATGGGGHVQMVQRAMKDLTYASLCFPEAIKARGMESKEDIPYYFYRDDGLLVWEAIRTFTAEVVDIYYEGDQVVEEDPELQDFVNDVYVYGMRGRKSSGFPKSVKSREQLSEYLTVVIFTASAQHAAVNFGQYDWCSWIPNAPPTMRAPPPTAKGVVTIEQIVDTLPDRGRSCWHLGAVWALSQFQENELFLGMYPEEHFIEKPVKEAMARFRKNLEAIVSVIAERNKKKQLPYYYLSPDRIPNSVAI

## O=C(O)c1ccc(N(Cc2cccc(OCc3ccccc3)c2)S(=O)(=O)c2ccc(-c3ccccc3)cc2)cc1
[1]
  Activity: 125%
[2]
  Activity: 86%
[3]
  Activity: 122%
[4]
  Activity: 125%
[5]
  Activity: 106%
[6]
  Activity: 141%
[7]
  Activity: Active
[8]
  inhibition (INH): Not Active
[9]
  Ratio IC50: 8

— ChEMBL document CHEMBL4270576, “Discovery of a benzenesulfonamide-based dual inhibitor of microsomal prostaglandin E2 synthase-1 and 5-lipoxygenase that favorably modulates lipid mediator biosynthesis in inflammation” (Eur J Med Chem, 2018)
